# From ChEMBL document CHEMBL1159121, “Synthesis, in vitro structure-activity relationship, and in vivo studies of 2-arylthiazolidine-4-carboxylic acid amides as anticancer agents” (Bioorg Med Chem, 2010)
# Tests used:
# [1] = test system: A-375; test: Cell cycle arrest in human A375 cells by assessed as increase in accumulation at subG1 phase […] by flow cytometry; format: functional, cell-based
# [2] = test system: CAKI-1; test: Growth inhibition of human Caki1 cells; format: functional
# [3] = test system: A-375; test: Antiproliferative activity against human A375 cells after 48 hrs by SRB assay; format: functional, cell-based; settings: A-375, 48 h
# In short: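 Melanoma lines and control fibroblasts grown at 37 °C, 5% CO2, then exposed to a wide concentration range for 48 h in round-bottom 96-well plates. Fixed with 10% TCA, stained with SRB, protein read at 560 nm. IC50 (50% growth inhibition versus untreated) obtained by nonlinear regression.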
# [4] = test system: LNCaP; test: Antiproliferative activity against human LNCAP cells after 96 hrs by SRB assay; format: functional, cell-based
# In short: (§1)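 Prostate lines in RPMI1640/10% FBS; RH7777 in DMEM/10% FBS. Cells TCA-fixed, stained with 0.4% SRB, absorbance read at 540 nm. IC50 from nonlinear regression of % survival against concentration.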
# [5] = test system: PPC-1; test: Antiproliferative activity against human PPC1 cells after 96 hrs by SRB assay; format: functional, cell-based; settings: PPC-1, 96 h; in short: as §1
Compound,Activity [1],GI50 [2],TGI [2],CC50 ([2]; read-out: LC50 (the source's name)),IC50 [3],IC50 [4],IC50 [5]
CCCCCCCCCCCCCCCCNC(=O)[C@@H]1CSC(c2ccc(NC(C)=O)cc2)N1 (mixture of isomers),Dose-dependent effect,,,,,,
CCCCCCCCCCCCCCCCCCNC(=O)[C@@H]1CSC(c2ccccc2)N1 (mixture of isomers),,2.3 µM,4.31 µM,8.08 µM,15 µM,4.2 µM,2.4 µM
